Test results reported in ChEMBL document CHEMBL1125116 (J Med Chem, 1990).

Assays:
[1] = test system: Rattus norvegicus; experiment: Biodistribution of [125I]IBF in lung was determined in rats 2 minutes after intraveneous injection; type: ADME, organism-based; conditions: in vivo, iv
Method in brief: (§1)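 Male Sprague–Dawley rats (225–300 g) with free access to food and water. Under halothane anesthesia they received [125I]IBF (8–10 μCi in 0.2 mL saline) into the femoral vein. Rats were killed by cardiac excision under halothane at the stated time. Organs were weighed and gamma-counted, and % dose/organ was taken against diluted aliquots of the injectate. Blood was assumed to be 7% of body weight and muscle 40%.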

[2] = test system: Rattus norvegicus; experiment: Biodistribution of [125I]IBF in brain/blood was determined in rats 60 minutes after intraveneous injection; type: ADME, organism-based; conditions: in vivo, iv, 1 h
[3] = test system: Rattus norvegicus; experiment: Biodistribution of [125I]IBF was in skin determined in rats 2 minutes after intraveneous injection; type: ADME, organism-based, Zone of skin; conditions: in vivo, iv
Method in brief: (§2)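 Male Sprague–Dawley rats (225–300 g) with free access to food and water were anesthetized with halothane. Each received 0.2 mL saline containing 8–10 μCi [125I]IBF into the femoral vein and was killed by cardiac excision under halothane at set times. Organs were weighed and gamma-counted, and uptake was calculated against diluted aliquots of the injected dose.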

[4] = test system: Rattus norvegicus; experiment: Biodistribution of [125I]IBF in striatum was determined in rats 60 minutes after intraveneous injection; type: ADME, organism-based; conditions: in vivo, iv, 1 h; method in brief: as §2
[5] = test system: Rattus norvegicus; experiment: Biodistribution of [125I]IBF in blood was determined in rats 30 minutes after intraveneous injection; type: ADME, organism-based; conditions: in vivo, iv, 0.5 h; method in brief: as §1
[6] = test system: Rattus norvegicus; experiment: Biodistribution of [125I]IBF in brain was determined in rats 15 minutes after intraveneous injection; type: ADME, organism-based; conditions: in vivo, iv, 0.25 h; method in brief: as §1
[7] = test system: Rattus norvegicus; experiment: Biodistribution of [125I]IBF in lung was determined in rats 120 minutes after intraveneous injection; type: ADME, organism-based; conditions: in vivo, iv, 2 h; method in brief: as §1
[8] = test system: Rattus norvegicus; experiment: Biodistribution of [125I]IBF in brain was determined in rats 60 minutes after intraveneous injection; type: ADME, organism-based; conditions: in vivo, iv, 1 h; method in brief: as §1
[9] = test system: Rattus norvegicus; experiment: Biodistribution of [125I]IBF in muscle was determined in rats 15 minutes after intraveneous injection; type: ADME, organism-based, Muscle tissue; conditions: in vivo, iv, 0.25 h; method in brief: as §1
[10] = test system: Rattus norvegicus; experiment: Biodistribution of [125I]-IBF in heart was determined in rats 30 minutes after intraveneous injection; type: ADME, organism-based; conditions: in vivo, iv, 0.5 h; method in brief: as §1
[11] = test system: Rattus norvegicus; experiment: Biodistribution of [125I]IBF in brain/blood was determined in rats 15 minutes after intraveneous injection; type: ADME, organism-based; conditions: in vivo, iv, 0.25 h
[12] = test system: Rattus norvegicus; experiment: Biodistribution of [125I]IBF in striatum was determined in rats 30 minutes after intraveneous injection; type: ADME, organism-based; conditions: in vivo, iv, 0.5 h; method in brief: as §2
[13] = test system: Rattus norvegicus; experiment: Biodistribution of [125I]IBF in kidney was determined in rats 30 minutes after intraveneous injection; type: ADME, organism-based; conditions: in vivo, iv, 0.5 h; method in brief: as §1
[14] = test system: Rattus norvegicus; experiment: Biodistribution of [125I]IBF in skin was determined in rats 30 minutes after intraveneous injection; type: ADME, organism-based, Zone of skin; conditions: in vivo, iv, 0.5 h; method in brief: as §1
[15] = test system: Rattus norvegicus; experiment: Biodistribution of [125I]IBF in srtiatum was determined in rats 15 minutes after intraveneous injection; type: ADME, organism-based; conditions: in vivo, iv, 0.25 h
[16] = test system: Rattus norvegicus; experiment: Biodistribution of [125I]IBF in spleen was determined in rats 15 minutes after intraveneous injection; type: ADME, organism-based; conditions: in vivo, iv, 0.25 h; method in brief: as §1
[17] = test system: Rattus norvegicus; experiment: Biodistribution of [125I]-IBF in muscle was determined in rats 120 minutes after intraveneous injection; type: ADME, organism-based, Muscle tissue; conditions: in vivo, iv, 2 h; method in brief: as §1
[18] = test system: Rattus norvegicus; experiment: Biodistribution of [125I]IBF in striatum was determined in rats 2 minutes after intraveneous injection; type: ADME, organism-based; conditions: in vivo, iv; method in brief: as §2
[19] = test system: Rattus norvegicus; experiment: Biodistribution of [125I]IBF in thyroid was determined in rats 120 minutes after intraveneous injection; type: ADME, organism-based, Thyroid gland; conditions: in vivo, iv, 2 h; method in brief: as §2
[20] = test system: Rattus norvegicus; experiment: Biodistribution of [125I]IBF in kidney was determined in rats 2 minutes after intraveneous injection; type: ADME, organism-based; conditions: in vivo, iv; method in brief: as §1
[21] = test system: Rattus norvegicus; experiment: Biodistribution of [125I]-IBF in liver was determined in rats 60 minutes after intraveneous injection; type: ADME, organism-based; conditions: in vivo, iv, 1 h; method in brief: as §1
[22] = test system: Rattus norvegicus; experiment: Biodistribution of [125I]IBF in lung was determined in rats 15 minutes after intraveneous injection; type: ADME, organism-based; conditions: in vivo, iv, 0.25 h; method in brief: as §1
[23] = test system: Rattus norvegicus; experiment: Biodistribution of [125I]IBF in brain/blood was determined in rats 30 minutes after intraveneous injection; type: ADME, organism-based; conditions: in vivo, iv, 0.5 h
[24] = test system: Rattus norvegicus; experiment: Biodistribution of [125I]IBF in thyroid was determined in rats 2 minutes after intraveneous injection; type: ADME, organism-based, Thyroid gland; conditions: in vivo, iv; method in brief: as §2
[25] = test system: Rattus norvegicus; experiment: Biodistribution of [125I]IBF in brain was determined in rats 120 minutes after intraveneous injection; type: ADME, organism-based; conditions: in vivo, iv, 2 h; method in brief: as §1
[26] = test system: Rattus norvegicus; experiment: Biodistribution of [125I]IBF in muscle was determined in rats 30 minutes after intraveneous injection; type: ADME, organism-based, Muscle tissue; conditions: in vivo, iv, 0.5 h; method in brief: as §1
[27] = test system: Rattus norvegicus; experiment: Biodistribution of [125I]IBF in heart was determined in rats 15 minutes after intraveneous injection; type: ADME, organism-based; conditions: in vivo, iv, 0.25 h; method in brief: as §1
[28] = test system: Rattus norvegicus; experiment: Biodistribution of [125I]IBF in spleen was determined in rats 30 minutes after intraveneous injection; type: ADME, organism-based; conditions: in vivo, iv, 0.5 h; method in brief: as §1
[29] = test system: Rattus norvegicus; experiment: Biodistribution of [125I]IBF in brain/blood was determined in rats 2 minutes after intraveneous injection; type: ADME, organism-based; conditions: in vivo, iv
[30] = test system: Rattus norvegicus; experiment: Biodistribution of [125I]IBF in spleen was determined in rats 60 minutes after intraveneous injection; type: ADME, organism-based; conditions: in vivo, iv, 1 h; method in brief: as §1

Dose/organ [1]: 6.14% | Dose/organ [2]: 1.9 | Dose/organ [3]: 8.54% | Dose/gram [4]: 0.705 % dose/g | Dose/organ [5]: 1.26% | Dose/organ [6]: 0.54% | Dose/organ [7]: 0.12% | Dose/organ [8]: 0.17% | Dose/organ [9]: 14.36% | Dose/organ [10]: 0.11% | Dose/organ [11]: 3.01 | Dose/organ [12]: 0.66% | Dose/organ [13]: 1.58% | Dose/organ [14]: 5.34% | Dose/organ [15]: 0.842% | Dose/organ [16]: 0.58% | Dose/organ [17]: 2.3% | Dose/organ [18]: 0.743% | Dose/organ [19]: 0.08% | Dose/organ [20]: 7.58% | Dose/organ [21]: 9.84% | Dose/organ [22]: 1.85% | Dose/organ [23]: 2.26 | Dose/organ [24]: 0.06% | Dose/organ [25]: 0.07% | Dose/organ [26]: 9% | Dose/organ [27]: 0.2% | Dose/organ [28]: 0.31% | Dose/organ [29]: 2.64 | Dose/organ [30]: 0.09%
Compound: CCN1CCC[C@H]1CNC(=O)c1cc(I)cc2c1OCC2
